# Screens (PubChem)
# HTR2A ag: agonists of mouse serotonin 5-HT2A receptor (HTR2A) | activation, % at 7.6 µM | 360,000 tested, 0.66% active | CHO-K1 mHTR2A beta-arrestin complementation, luminescence; percent of 30 µM serotonin response | P35363;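 active means activation above a run cutoff, the mean activation of all tested compounds plus 3 SD, cut at about 14% in these data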;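 further: 0% = plate median of compound wells and 100% = 30 µM serotonin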
# MC4R antagonist: blocks human MC4R cAMP signaling; 360,000 tested, 0.48% active; MC4R-expressing cells, MTII-stimulated cAMP, LANCE TR-FRET; AID 540295; P32245; inhibition, % at 6.5 µM;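 active means inhibition above its plate's cutoff, the mean of tested wells on that plate plus 3 SD, cut at about 29% in these data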;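 further: 0% = Melanotan II alone and 100% = Melanotan II plus saturating MCL0020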
#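 System: U2OS-MC4R stable cell line; Technique: Eu-cAMP/anti-cAMP TR-FRET, emission 671 nm; Repeats: single well per compound; Also added: Melanotan II; Dosing: one concentration, 6.5 µM nominal; Schedule: 30-min compound, 1-h challenge, 1-h detection, room temperature.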
# MC4R barr agon: activates human MC4R beta-arrestin recruitment. P32245. U2OS MC4R beta-arrestin complementation, luminescence; percent of melanotan II response, DMSO zero. activation, % at 8.9 µM. 360,000 tested, 0.98% active. AID 540308;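 active means activation above a per-plate cutoff, the mean activation of sample wells on that plate plus 3 SD, cut at about 8% in these data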
# EBI2 block: blocks human EBI2 receptor beta-arrestin signaling | P32249 | inhibition, % at 5 µM | 360,000 tested, 0.81% active | EBI2 beta-arrestin recruitment, luminescence, 7a,25-OHC stimulated; in the data active means inhibition above about 38%;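 further: enzyme fragment complementation signal reports receptor beta-arrestin coupling in cells; 0% = agonist plus DMSO wells and 100% = wells without agonist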
# Target sequence (P32249 whole entry, looked up, the tested form may be a part): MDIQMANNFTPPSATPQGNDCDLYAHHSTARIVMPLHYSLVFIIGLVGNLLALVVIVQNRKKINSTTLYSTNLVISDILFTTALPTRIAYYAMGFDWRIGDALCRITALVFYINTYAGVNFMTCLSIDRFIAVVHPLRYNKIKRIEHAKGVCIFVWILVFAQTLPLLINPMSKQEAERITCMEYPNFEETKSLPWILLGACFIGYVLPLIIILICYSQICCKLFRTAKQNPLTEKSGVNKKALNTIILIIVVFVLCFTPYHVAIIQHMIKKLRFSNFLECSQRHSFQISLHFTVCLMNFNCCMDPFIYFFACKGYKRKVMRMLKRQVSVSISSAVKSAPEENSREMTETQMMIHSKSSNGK
# MC4R barr ag: human MC4R beta-arrestin agonism confirmation; AID 602192; U2OS MC4R beta-arrestin recruitment, luminescence; scaled DMSO 0%, Melanotan II 100%; shares compounds with MC4R barr agon; 2,400 tested, 31% active; activation, % at 8.9 µM;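 active means mean activation across replicates above the hit cutoff set in the earlier primary screen, cut at about 8% in these data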
# MOR-DOR barr ag: counter-screen for MC4R agonists: agonists of mu-delta opioid heterodimer; shares compounds with MC4R barr agon; U2OS PathHunter beta-arrestin, beta-gal luminescence; percent of deltorphin B response, DMSO zero; activation, % at 9.2 µM; 2,400 tested, 5.8% active; AID 602194;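 active means mean activation across replicates exceeds the hit threshold derived in the earlier primary screen, cut at about 18% in these data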;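 further: 100% = deltorphin B at 0.9 µM final and 0% = DMSO alone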
# The depositor's hits bear a star; . = no result given. Rows were chosen to be rich in hits. Some 2.8% of all compounds tested hit in one or more screens of this group.
SMILES,HTR2A ag,MC4R antagonist,MC4R barr agon,EBI2 block,MC4R barr ag,MOR-DOR barr ag
COc1ccc(CNC(=O)C23CN(Cc4ccccc4)CC2C(c2ccc([N+](=O)[O-])cc2)=NO3)cc1 (stereo not given),-7,1,-3,-9,.,.
Nc1sc(-c2ccccc2)cc1-c1n[nH]c(=S)n1C1CCCCC1,4,-16,11*,-2,7,8
Cc1ccc(NC(=O)NNC(=O)c2cc3ccccc3cc2O)cc1,3,2,13*,2,15*,6
COc1ccccc1NC(=O)c1oc2ccccc2c1NC(=O)C1CC1,5,13,10*,-10,2,3
CCC1CCCCN1CC(=O)c1c(C)[nH]c2cc(C)ccc12 (stereo not given),-1,-3,-2,6,.,.
COc1cc(C(=O)OCC(=O)NC(=O)NCc2ccccc2)ccc1OC(F)F,3,-3,9.7*,-11,3,8
CCOC(=O)C1(CCOc2ccccc2)CCN(Cc2cccc(-n3cccn3)c2)CC1,-5,-1,0,2,.,.
COC(=O)c1cc(Nc2cc(C)c3c(O)cccc3n2)cc(C(=O)OC)c1,-2,12,12*,-6,7,8
CNC(=O)/C(C#N)=C/c1ccc(-c2ccc(Cl)cc2)o1,-1,5,14*,3,41*,13
N#Cc1c(NC(=O)CSc2nnc(-c3ccccc3)o2)sc2c1CCCC2,-1,4,23*,16,4,2
Cc1ccc2[nH]c(=O)c3cc(C(=O)N4CCN(C(=O)c5ccco5)CC4)sc3c2c1,-1,3,0,0,.,.
CCCCCNCC(=O)Nc1cccc(C(=O)Nc2cccc(C(F)(F)F)c2)c1,0,-5,15*,-2,16*,14
COc1ccc(/C=C/C(=O)N2CCN(c3ccccn3)CC2)cc1OC,5,-2,-1,19,.,.
CCOC(=O)c1[nH]c2cc(OC)c(OC)cc2c1NC(=O)c1ccc2c(c1)OCO2,4,-19,26*,-6,2,3
COc1ccccc1NC(=O)COC(=O)c1ccc2c(c1)OCCO2,-3,9,19*,2,3,3
O=S1(=O)C[C@H](N2CCC(Cc3ccccc3)CC2)[C@@H](COCc2ccccc2)N1,-7,.,.,3,.,.
N#Cc1cccc(NC(=O)c2cc(C3CCCCN3C(=O)CCCc3ccccc3)on2)c1 (stereo not given),4,-2,0,5,.,.
CCN(CC)C(=O)CN1C(=O)C2(OCC(C)(C)CO2)c2ccccc21,-2,2,-1,-9,.,.
Nc1c(N=Nc2cccc(Cl)c2)c(=O)[nH]n1-c1ccccc1,3,7,13*,15,6,4
CC(C)CNC(=O)C1(C)CCCN1C(=O)c1c(Cl)cccc1Cl (stereo not given),2,1,-3,-2,.,.
Cc1ccc(C)c(OCCC(=O)OCC(=O)NCCNC(=O)COC(=O)CCOc2cc(C)ccc2C)c1,-1,-4,11*,-18,1,5
N#C/C(=C/c1ccco1)c1nc2ccccc2s1,-4,-6,9.6*,11,-3,4
O=C(c1ccccc1)c1coc2c1C(=O)c1ccccc1C2=O,2,-7,1,-6,.,.
O=C(Nc1ccccn1)C1CCN(C(=O)c2ccc(Cl)cc2)CC1,9,3,3,16,.,.
O=C(CCCOc1ccc(Cl)cc1Cl)N/N=C/c1ccc(Cl)cc1,1,4,9.8*,9,8,2
Cc1ccc(S(=O)(=O)N/N=C/c2cccn2-c2ccc(Cl)cc2)cc1,-2,1,0,9,.,.
COc1ccc(-c2cc(NC=O)c3ncc(-c4ccc(C(C)=O)cc4)n3c2)cc1OC,10,8,11*,16,9.0*,3
COCCNC(=O)c1ccc(-n2c(SCc3cc(F)ccc3F)nc3ccccc3c2=O)cc1,2,7,12*,6,8.3*,4
O=C(Cn1nnc(-c2ccccc2)n1)N/N=C/c1cc([N+](=O)[O-])c(Cl)cc1Cl,4,-6,2,-35,.,.
